{"source": "ChEMBL document CHEMBL1147580", "about": "“Antihyperglycemic activity of 2-methyl-3,4,5-triaryl-1H-pyrroles in SLM and STZ models” (2004)", "key": {"[1]": {"tested_on": "Rattus norvegicus", "experiment": "In vivo anti-hyperglycaemic activity of compound in rat sucrose(100 mg/kg, oral gavage) loaded model (SLM) at 100 mg/kg dose", "type": "functional", "method_in_brief": "(§1)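 Overnight-fasted male Sprague–Dawley rats, five per group, were bled at baseline and then given the compound at 100 mg/kg by oral gavage. Sucrose (10 gm/kg) was loaded 30 min later. Blood glucose was taken at 30, 60, 90 and 120 min after the load, and % fall was calculated by the AUC method. Values are means of three experiments.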"}, "[2]": {"tested_on": "Rattus norvegicus", "experiment": "In vivo anti-hyperglycaemic activity of compound in rat streptozotocin(60 mg/kg, ip) model (STZ) at 100 mg/kg dose"}, "[3]": {"tested_on": "Rattus norvegicus", "experiment": "In vivo anti-hyperglycaemic activity of compound in rat sucrose(100 mg/kg, oral gavage) loaded model (SLM) at 100 mg/kg dose; NA = not active", "type": "functional, organism-based", "set-up": "dose 100 mg/kg", "method_in_brief": "as §1"}}, "note": "Active and inactive are the calls of the source. The calls are words filed in the database; no cut-off is given here."}
{"smiles": "COc1ccc(-c2c(C)[nH]c(-c3ccccc3)c2-c2ccccc2)c(OC)c1", "values": [{"measurement": "Blood sugar lowering", "setting": "[1]", "result": 20.3, "unit": "%"}]}
{"smiles": "Cc1[nH]c(-c2ccccc2)c(-c2ccccc2)c1-c1ccc(F)cc1", "values": [{"measurement": "Blood sugar lowering", "setting": "[2]", "result": 34.7, "unit": "%"}, {"measurement": "Blood sugar lowering", "setting": "[1]", "result": 49.7, "unit": "%"}]}
{"smiles": "Cc1[nH]c(-c2ccccc2)c(-c2ccccc2)c1-c1cccc(C(F)(F)F)c1", "values": [{"measurement": "Blood sugar lowering", "setting": "[2]", "result": 25.1, "unit": "%"}, {"measurement": "Blood sugar lowering", "setting": "[1]", "result": 40.8, "unit": "%"}]}
{"smiles": "COc1ccc(-c2c(C)[nH]c(-c3ccccc3)c2-c2ccccc2)cc1OC", "values": [{"measurement": "Blood sugar lowering", "setting": "[2]", "result": 28.6, "unit": "%"}, {"measurement": "Blood sugar lowering", "setting": "[1]", "result": 27.8, "unit": "%"}]}
{"smiles": "Cc1[nH]c(-c2ccc(Cl)cc2)c(-c2ccc(Cl)cc2)c1-c1ccc(F)cc1", "values": [{"measurement": "Blood sugar lowering", "setting": "[3]", "result": "inactive"}]}
{"smiles": "COc1ccc(-c2[nH]c(C)c(-c3ccc(F)cc3)c2-c2ccc(OC)cc2)cc1", "values": [{"measurement": "Blood sugar lowering", "setting": "[1]", "result": 14.7, "unit": "%"}]}
{"smiles": "c1ccc(-c2nc(-c3ccccc3)c(-c3ccccc3)nc2-c2ccccc2)cc1", "values": [{"measurement": "Blood sugar lowering", "setting": "[1]", "result": 21.9, "unit": "%"}]}
{"smiles": "Cc1[nH]c(-c2cccc(Cl)c2)c(-c2cccc(Cl)c2)c1-c1ccc(F)cc1", "values": [{"measurement": "Blood sugar lowering", "setting": "[3]", "result": "inactive"}]}
{"smiles": "Cc1[nH]c(-c2ccc(Cl)cc2)c(-c2ccc(Cl)cc2)c1-c1ccccc1F", "values": [{"measurement": "Blood sugar lowering", "setting": "[3]", "result": "inactive"}]}
{"smiles": "Cc1[nH]c(-c2ccccc2)c(-c2ccccc2)c1-c1ccccc1F", "values": [{"measurement": "Blood sugar lowering", "setting": "[3]", "result": "inactive"}]}
